HGIII-sPLA2 inh = Blocks human group III sPLA2 activity; Q9NZ20; inhibition, % at 12.2 µM; 370,000 tested, 0.56% active; QFRET BODIPY PC-A2 liposome hydrolysis, fluorescence;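 active = inhibition above mean plus 3 SD of compounds lying within the high and low control bounds, cut at about 19% in these data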
SKKanGAS inh = blocks kanamycin growth of S. pyogenes SKKanGAS strain. BacTiter-Glo, 6 h. inhibition, % at 7.5 µM. 300,000 tested, 1.3% active;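 active = mean replicate score, as percent of positive control median, at least 50; inconclusive = mean below 50 but one replicate at or above 50; inactive = mean and every replicate below 50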;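 also: strain carries kanamycin resistance gene driven by streptokinase promoter and grows in 40 µg/ml kanamycin; loss of luminescence reflects streptokinase promoter inhibition or plain growth inhibition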
Calb FLC = C. albicans growth modulation with fluconazole | C. albicans CaCi-2 + fluconazole, Alamar Blue growth, 48 h | growth inhibition, % (test concentration not listed) | 300,000 tested, 0.57% active | AID 1979;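 active = growth inhibition above about 58% in most replicates, limit read from the data, passing the limit was not always enough; inconclusive = exactly half the replicates above a set limit; inactive = most replicates below a set limit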;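 also: all wells also contain fluconazole at 8 µg/ml as a sub-toxic cotreatment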
ASAP1 GAP inh = ASAP1 ArfGAP inhibition; ASAP1-stimulated ARF1 GTP hydrolysis, GDP FP detection; 360,000 tested, 0.19% active; inhibition, % at 16.5 µM; Q9ULH1; in the data active = inhibition above about 25%
ARFGAP1 inhibitor = rat ARFGAP1 inhibition | Arfgap1-stimulated ARF1 GTP hydrolysis, GDP FP detection | inhibition, % at 16.5 µM | 360,000 tested, 0.26% active | Q62848 | AID 651572;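 active = inhibition above a per-plate limit, mean inhibition of low control wells plus 3 SD, cut at about 25% in these data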
Target sequence (Q62848 1-136 limits assumed): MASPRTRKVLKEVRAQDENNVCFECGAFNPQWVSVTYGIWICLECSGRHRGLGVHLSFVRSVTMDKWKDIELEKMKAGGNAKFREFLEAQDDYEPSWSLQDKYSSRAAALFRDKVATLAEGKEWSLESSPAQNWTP
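Repeats: one replicate per compound; assay system: rat Arfgap1 catalytic domain, aa 1-136; times: enzyme reaction 120 min at 25 °C after 20 min preincubation; detection: FP of antibody-bound GDP Alexa 633 tracer, ex 620/em 688 nm; benchmarks: high control wells lacking Arfgap1, low control full reaction with DMSO; reagent: human ARF1(Δ1-17)-GTP substrate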
ASAP1 GAP conf = ASAP1 inhibition confirmed | ASAP1-stimulated Arf1 GTPase, GDP fluorescence polarization | 620 tested, 37% active | inhibition, % at 16.5 µM | shares compounds with ASAP1 GAP inh | AID 624431;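 active = mean inhibition over triplicates exceeds the hit threshold derived for the earlier primary screening run, cut at about 25% in these data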
ARFGAP1 inh conf = confirmation of rat ARFGAP1 inhibitors; shares compounds with ARFGAP1 inhibitor; ARFGAP1-stimulated ARF1 GTP hydrolysis, GDP tracer FP; inhibition, % at 16.5 µM; 890 tested, 30% active; AID 651608;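 active = average inhibition over triplicates above the hit cutoff set in the earlier primary screen, cut at about 25% in these data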
Target sequence (Q62848 whole entry, looked up): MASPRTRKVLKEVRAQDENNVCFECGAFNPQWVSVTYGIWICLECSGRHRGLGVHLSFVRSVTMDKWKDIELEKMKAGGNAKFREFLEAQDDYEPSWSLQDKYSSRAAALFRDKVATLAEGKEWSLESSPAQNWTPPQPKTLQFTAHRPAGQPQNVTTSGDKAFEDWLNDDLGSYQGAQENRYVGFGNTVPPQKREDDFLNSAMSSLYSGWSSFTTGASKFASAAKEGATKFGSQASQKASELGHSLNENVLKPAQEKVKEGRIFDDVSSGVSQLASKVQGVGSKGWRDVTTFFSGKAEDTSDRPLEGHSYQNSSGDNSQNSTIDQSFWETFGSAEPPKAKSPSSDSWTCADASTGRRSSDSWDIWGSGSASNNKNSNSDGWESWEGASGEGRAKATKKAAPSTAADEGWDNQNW
sPLA2 confirm = human GIII-sPLA2 inhibition, confirmation; shares compounds with HGIII-sPLA2 inh; recombinant hGIII-sPLA2, BODIPY PC-A2 QFRET fluorescence; inhibition, % at 12.2 µM; 2,000 tested, 34% active;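 active = mean inhibition across triplicates above the hit cutoff set in the earlier primary screen, cut at about 19% in these data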
535nm interf = counter-screen for HGIII-sPLA2 inhibitors: 535nm fluorescence interference. shares compounds with HGIII-sPLA2 inh. BODIPY FL product fluorescence interference, QFRET. inhibition, % at 12.2 µM. 2,000 tested, 8.5% active;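 active = average inhibition above the solvent-only control mean plus 3 SD, cut at about 6% in these data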
BODIPY interf DR = counter-screen for HGIII-sPLA2 inhibitors: 535nm fluorescence interference, dose response; AID 743455; shares compounds with HGIII-sPLA2 inh; IC50, µM; BODIPY FL product fluorescence interference, cell-free; 240 tested, under 10 active;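 active = IC50 at or below 10 µM; inactive = IC50 above 10 µM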
Large screens that a line does not name were inactive (follow-up assays come after a bar, where shown). A selection: hits, their analogues and other compounds. The true share with any hit is near 2.3%.

O=C(NCCN1CCC2(CC1)C(=O)NCN2c1ccccc1)C(c1ccccc1)c1ccccc1	none (no result: SKKanGAS inh, Calb FLC)
CCc1cc(OC)c(CCN)cc1OC	none (no result: SKKanGAS inh, Calb FLC)
CCOP(=O)(OCC)C(O)c1cccc([N+](=O)[O-])c1 (stereo unspecified)	Calb FLC inconclusive, ARFGAP1 inhibitor 25.5 | ARFGAP1 inh conf inactive
CN(C)c1ccc(/C=C/c2cc[n+](C)c3ccccc23)cc1	HGIII-sPLA2 inh 26.1, ASAP1 GAP inh 44.5, ARFGAP1 inhibitor 37.3 (no result: SKKanGAS inh, Calb FLC) | ASAP1 GAP conf 50.8 | ARFGAP1 inh conf 49.2 | sPLA2 confirm 33.4 | 535nm interf inactive | BODIPY interf DR inactive
CCOC(=O)c1c(/N=C/c2c(O)n(-c3cccc(C)c3)c(=O)[nH]c2=O)sc2c1CCCC2	HGIII-sPLA2 inh 20.4 | sPLA2 confirm inactive | 535nm interf inactive
CN=C1CN=C(c2ccc[nH]2)c2cc(Cl)ccc2N1	HGIII-sPLA2 inh 19.4 (no result: SKKanGAS inh, Calb FLC, ASAP1 GAP inh, ARFGAP1 inhibitor) | sPLA2 confirm inactive | 535nm interf inactive
O=[N+]([O-])c1ccc(NCCO)c2ncccc12	HGIII-sPLA2 inh 21.6 | sPLA2 confirm inactive | 535nm interf inactive
CCCCc1ccc2[nH]cc(CCN)c2c1	HGIII-sPLA2 inh 30.0 | sPLA2 confirm inactive | 535nm interf inactive
C[n+]1c(-c2ccccc2)sc2ccccc21	none
CCOC(=O)[C@]12Cc3cc(C)ccc3[C@H]1N(C1CCCCC1)C(=O)c1cc(OC)ccc12	none (no result: SKKanGAS inh, Calb FLC)
NCCc1c[nH]c2ccccc12	none (no result: SKKanGAS inh, Calb FLC)
CN1CCN(Cc2cc(C(C)(C)C)c(O)c(C(C)(C)C)c2)CC1	ARFGAP1 inhibitor 25.8 | ARFGAP1 inh conf inactive
O=C(CN1C(=O)[C@@H](Cc2c[nH]c3ccccc23)N=C(c2ccccc2)c2ccccc21)NC1CCCCC1	none (no result: SKKanGAS inh, Calb FLC, ASAP1 GAP inh, ARFGAP1 inhibitor)
CN1CC[C@@H]2CN[C@H](c3ccccc3Br)C[C@@H]21	none (no result: SKKanGAS inh, Calb FLC)
O=C(NCCN1CCC2(CC1)C(=O)NCN2c1ccccc1)c1ccc(OC(F)(F)F)cc1	none (no result: SKKanGAS inh, Calb FLC)
O=[N+]([O-])c1ccc(N2CCNCC2)cc1N1CCCCCC1	HGIII-sPLA2 inh 35.7 | sPLA2 confirm inactive | 535nm interf inactive
CC(C)Oc1ccc(C2(C#N)CC[N+](C)(C)CC2)cc1	HGIII-sPLA2 inh 22.0 | sPLA2 confirm inactive | 535nm interf inactive
S=C(NCCc1ccccc1)N1Cc2ccc(Br)cc2-n2nncc2C1	ARFGAP1 inhibitor 25.8 (no result: SKKanGAS inh, Calb FLC) | ARFGAP1 inh conf inactive
N#Cc1ccc2nc(-c3ccc(CN4CCC(n5c(=O)[nH]c6cc(Cl)ccc65)CC4)cc3)c(-c3ccccc3)nc2c1	none (no result: SKKanGAS inh, Calb FLC)
COc1ccc(C2(C#N)CC[N+](C)(C)CC2)cc1	none
CN(C)c1ccc(/C=C/C=C/c2sc3ccccc3[n+]2C)cc1	HGIII-sPLA2 inh 20.7, Calb FLC 98.0, ASAP1 GAP inh 80.2, ARFGAP1 inhibitor 92.3 | ASAP1 GAP conf 109.3 | ARFGAP1 inh conf 127.4 | sPLA2 confirm 40.7 | 535nm interf inactive | BODIPY interf DR inactive
O=C(O)c1cccc2c1NC(C(=O)O)C1CC(Sc3ccccc3[N+](=O)[O-])C(Cl)C21 (stereo unspecified)	ASAP1 GAP inh 59.4, ARFGAP1 inhibitor 35.5 (no result: SKKanGAS inh, Calb FLC) | ASAP1 GAP conf 61.5 | ARFGAP1 inh conf 86.7
O=C1CN=C(c2ccc[nH]2)c2cc(Cl)ccc2N1	none
S=C(NCCc1ccccc1)N1Cc2cc(Br)ccc2-n2nncc2C1	none (no result: SKKanGAS inh, Calb FLC)
CC(C)C(NC(=O)OCc1ccccc1)P(=O)(Oc1ccccc1)Oc1ccccc1 (stereo unspecified)	none (no result: SKKanGAS inh, Calb FLC, ASAP1 GAP inh, ARFGAP1 inhibitor)
CC(C)Oc1ccc(CCN)cc1Cl	HGIII-sPLA2 inh 22.5 | sPLA2 confirm inactive | 535nm interf inactive
OC1CN2CCCC(O)C2C1O (stereo unspecified)	none (no result: SKKanGAS inh, Calb FLC)
CC[n+]1c(/C=C/C=C/c2ccc(N(C)C)cc2)sc2ccccc21	HGIII-sPLA2 inh 37.1, Calb FLC 102.4, ASAP1 GAP inh 98.3, ARFGAP1 inhibitor 106.9 | ASAP1 GAP conf 122.8 | ARFGAP1 inh conf 159.4
